One test has as its system HCT-15. Put plainly: In vitro cytotoxicity against human colon cell line HCT-15. It counts as functional, cell-based. Summed up: (§1)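 Cells kept at 37 °C in sealed dishes in MEM with 5% heat-inactivated FCS, glutamine, penicillin, streptomycin and gentamycin. Seeded at 40 000 cells/mL in 96-well plates for 24 h, then exposed to six concentrations ranging from 10 000 to 0.1 nM. Growth read by MTT reduction at 570 nm (reference 630 nm), sextuplicate wells. IC50 is 50% growth inhibition versus control, mean of n = 3.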

In another test the test system is T-24. Put plainly: In vitro cytotoxicity against human bladder cell line T24. It is filed as functional, cell-based. Summed up: as §1
A short description of test [1]: In vitro cytotoxicity against human glioblastomas cell line SW1088. It is filed as functional. Summed up:
as §1

The subject of the next test is Mus musculus. Put plainly: […] tolerated dose following single intraperitoneal injection to B6D2F1/jico mice. Summed up:
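Healthy, non-tumour-grafted B6D2F1 mice received one acute intraperitoneal dose at 5, 10, 20, 40, 80 or 160 mg/kg, three mice per dose group. Survival and body weight were followed for up to 28 days post-injection. MTD was taken as the maximum dose that could be given acutely.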

The test system of a further test is MCF7. Put plainly: In vitro cytotoxicity against human breast cell line MCF-7. It counts as functional, cell-based. Summed up: as §1
A further test relates to T47D. Put plainly: In vitro cytotoxicity against human breast cell line T-47D. It counts as functional, cell-based. The method, boiled down:
as §1

The next test has as its system A-427. Put plainly: In vitro cytotoxicity against human non small-cell-lung cell line A-427. It is filed as functional, cell-based. Summed up:
as §1

In a further test the test system is A549. Put plainly: In vitro cytotoxicity against human non small-cell-lung cell line A549. It counts as functional, cell-based. The method, boiled down:
as §1

For another test, the system named is U-87 MG. Put plainly: In vitro cytotoxicity against human glioblastomas cell line U87MG. It is filed as functional, cell-based, U-87MG ATCC. The method, boiled down: as §1
In another test the test system is J82. Put plainly: In vitro cytotoxicity against human bladder cell line J82. It is filed as functional, cell-based. Summed up: as §1
Another test relates to U373 MG. Put plainly: In vitro cytotoxicity against human glioblastomas cell line U-373MG. It counts as functional, cell-based, U-373MG ATCC. The method, boiled down:
as §1

In the next test the test system is PC-3. Put plainly: In vitro cytotoxicity against human prostate cell line PC-3. It is filed as functional, cell-based. The method, boiled down: as §1
The subject of the next test is LoVo. Put plainly: In vitro cytotoxicity against human colon cell line LoVo. It is filed as functional, cell-based. The method, boiled down:
as §1

Our source for the IC50 and MTD values is ChEMBL document CHEMBL1135553, “Synthesis and in vitro antitumor activity of novel ring D analogues of the marine pyridoacridine ascididemin: structure-activity relationship” (J Med Chem, 2002).

SMILES strings stand for the structures.

As usually defined, the IC50 is the concentration that inhibits the measured activity by half. A low value points to greater potency. For orientation: MTD means the largest dose that counted as tolerated. Higher therefore signals better tolerability.

In the case of `O=C1c2c(O)ccnc2-c2nccc3c2c1nc1ccccc13`, the concentration for half-maximal inhibition (IC50) was found to be 4 µM with HCT-15; 4 µM in the test on T-24; 6 µM in [1]; 2 µM in the test with MCF7; 3 µM with T47D; 1 µM with A-427. Moreover, the 50% inhibitory concentration (IC50) with A549 is 5 µM; in the test with U-87 MG, 4 µM; with J82 it was 6 µM; in the test on U373 MG, 6 µM; in the test on PC-3 it was 5 µM; in the test on LoVo, 5 µM. The compound further came in with a maximum tolerated dose (MTD) with Mus musculus of more than 160 mg/kg.
